Measured values taken from article PMC3616288 (The EMBO Journal, 2013).

What was measured:
[1] = molecular target: S. cerevisiae β′-COP(1–814)/α-COP(642–818) dimer (S. cerevisiae) (UniProt P41811); test: ITC
β′‐COP = molecular target: T1, β′‐COP (Saccharomyces cerevisiae, UniProt P41811); test: Isothermal calorimetry; type: binding, S. cerevisiae; conditions: ITC; relative to TFKKTN (yWbp1) peptide
T1 sequence (P41811 1-814): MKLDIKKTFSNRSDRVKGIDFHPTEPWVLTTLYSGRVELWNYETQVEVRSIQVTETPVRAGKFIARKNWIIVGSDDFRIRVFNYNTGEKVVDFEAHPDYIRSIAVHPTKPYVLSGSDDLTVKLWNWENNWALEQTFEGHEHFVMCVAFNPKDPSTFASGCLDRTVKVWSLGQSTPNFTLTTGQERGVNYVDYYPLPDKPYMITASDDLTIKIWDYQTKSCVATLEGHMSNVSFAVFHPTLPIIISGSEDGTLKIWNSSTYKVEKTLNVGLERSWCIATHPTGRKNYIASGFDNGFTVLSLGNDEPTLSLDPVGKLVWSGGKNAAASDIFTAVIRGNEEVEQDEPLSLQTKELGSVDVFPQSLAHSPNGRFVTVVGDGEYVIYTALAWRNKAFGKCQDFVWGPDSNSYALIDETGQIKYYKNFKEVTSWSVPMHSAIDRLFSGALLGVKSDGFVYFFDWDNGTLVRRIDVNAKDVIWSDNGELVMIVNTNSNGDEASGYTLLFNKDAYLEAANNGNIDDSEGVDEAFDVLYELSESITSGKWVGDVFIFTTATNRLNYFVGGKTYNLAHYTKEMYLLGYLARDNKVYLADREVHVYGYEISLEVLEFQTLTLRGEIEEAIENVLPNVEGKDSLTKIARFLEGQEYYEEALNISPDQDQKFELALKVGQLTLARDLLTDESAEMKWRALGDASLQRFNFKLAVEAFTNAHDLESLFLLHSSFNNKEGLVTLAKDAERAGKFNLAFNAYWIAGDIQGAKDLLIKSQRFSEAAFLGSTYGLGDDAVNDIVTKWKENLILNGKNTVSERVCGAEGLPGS
T1 sequence (P53622 642-818 partner limits assumed): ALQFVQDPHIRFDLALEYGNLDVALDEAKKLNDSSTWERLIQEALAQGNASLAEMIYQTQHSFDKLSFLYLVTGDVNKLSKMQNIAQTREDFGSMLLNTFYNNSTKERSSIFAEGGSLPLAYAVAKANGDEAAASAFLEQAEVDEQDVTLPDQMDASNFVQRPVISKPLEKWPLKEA
How it was run: (§1)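 Synthetic peptides and protein were dialysed overnight into the same 20 mM Tris–HCl pH 7.5, 150 mM NaCl. α-COP target: quintuple-mutant S. pombe α-COP(1–327), His-Smt3-tagged, E. coli-expressed, tag cleaved. β′-COP target: S. cerevisiae β′-COP(1–814)/α-COP C-terminal fragment dimer from Hi-5 insect cells. Ratios are taken from the Kd values.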

α‐COP = molecular target: T2, α‐COP (Schizosaccharomyces pombe, UniProt Q96WV5, F197K/I192K/L181K/L185K/L196K); test: Isothermal calorimetry; type: binding, S. pombe; conditions: from ITC Kd values for α‐COP and β′‐COP
T2 sequence (Q96WV5 1-327 L181K/L185K/I192K/L196K/F197K): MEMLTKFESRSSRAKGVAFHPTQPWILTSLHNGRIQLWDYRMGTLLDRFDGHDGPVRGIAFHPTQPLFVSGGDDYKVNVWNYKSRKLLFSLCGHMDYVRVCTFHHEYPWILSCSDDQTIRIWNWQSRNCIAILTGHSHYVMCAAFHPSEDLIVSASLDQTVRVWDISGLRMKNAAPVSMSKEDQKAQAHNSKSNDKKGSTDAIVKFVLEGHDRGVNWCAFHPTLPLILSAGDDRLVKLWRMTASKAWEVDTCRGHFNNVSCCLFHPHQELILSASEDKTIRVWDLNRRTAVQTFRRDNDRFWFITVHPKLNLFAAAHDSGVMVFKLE
How it was run: as §1

[2] = molecular target: T3, S. cerevisiae β′-COP(1–814)/α-COP(642–818) dimer (S. cerevisiae, UniProt P41811 1-814; P53622 642-818); test: ITC
T3 sequence (looked up) 1: T1 sequence (P41811 1-814)
T3 sequence (looked up) 2: T1 sequence (P53622 642-818 partner limits assumed)

[3] = molecular target: T3, S. cerevisiae …; test: pull-down
[4] = molecular target: T4, S. cerevisiae α-COP(1–818)/β′-COP(651–814) dimer (S. cerevisiae, UniProt P53622 1-818; P41811 651-814); test: pull-down
T4 sequence (looked up) 1: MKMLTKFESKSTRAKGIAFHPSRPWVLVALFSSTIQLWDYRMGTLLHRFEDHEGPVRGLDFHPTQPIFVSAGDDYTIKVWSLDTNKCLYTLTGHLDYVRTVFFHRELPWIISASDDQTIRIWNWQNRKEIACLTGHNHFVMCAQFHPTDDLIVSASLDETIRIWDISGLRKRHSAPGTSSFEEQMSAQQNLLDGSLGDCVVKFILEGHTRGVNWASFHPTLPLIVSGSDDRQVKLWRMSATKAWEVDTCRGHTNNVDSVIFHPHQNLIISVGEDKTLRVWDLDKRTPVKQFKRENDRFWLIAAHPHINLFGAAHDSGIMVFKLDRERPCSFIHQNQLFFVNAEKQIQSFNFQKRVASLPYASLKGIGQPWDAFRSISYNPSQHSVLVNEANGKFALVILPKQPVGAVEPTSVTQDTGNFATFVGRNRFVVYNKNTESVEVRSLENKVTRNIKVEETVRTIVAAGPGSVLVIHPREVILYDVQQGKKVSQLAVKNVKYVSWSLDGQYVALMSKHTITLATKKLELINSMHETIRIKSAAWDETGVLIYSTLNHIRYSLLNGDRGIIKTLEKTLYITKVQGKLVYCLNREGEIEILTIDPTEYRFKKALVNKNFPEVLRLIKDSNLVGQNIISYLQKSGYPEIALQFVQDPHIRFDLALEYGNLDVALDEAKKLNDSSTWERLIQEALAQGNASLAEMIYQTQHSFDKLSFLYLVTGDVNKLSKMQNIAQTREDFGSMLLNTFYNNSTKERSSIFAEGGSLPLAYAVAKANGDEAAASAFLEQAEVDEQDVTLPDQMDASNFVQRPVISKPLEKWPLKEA
T4 sequence (looked up) 2: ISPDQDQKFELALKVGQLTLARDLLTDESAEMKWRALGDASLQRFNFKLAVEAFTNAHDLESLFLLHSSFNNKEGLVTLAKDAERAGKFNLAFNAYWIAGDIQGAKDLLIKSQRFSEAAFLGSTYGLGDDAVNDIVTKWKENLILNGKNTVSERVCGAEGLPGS

[5] = molecular target: T5, S. cerevisiae β′-COP N-terminal β-propeller domain (residues 1–301) (S. cerevisiae, UniProt P41811 1-301); test: crystal structure
T5 sequence (looked up): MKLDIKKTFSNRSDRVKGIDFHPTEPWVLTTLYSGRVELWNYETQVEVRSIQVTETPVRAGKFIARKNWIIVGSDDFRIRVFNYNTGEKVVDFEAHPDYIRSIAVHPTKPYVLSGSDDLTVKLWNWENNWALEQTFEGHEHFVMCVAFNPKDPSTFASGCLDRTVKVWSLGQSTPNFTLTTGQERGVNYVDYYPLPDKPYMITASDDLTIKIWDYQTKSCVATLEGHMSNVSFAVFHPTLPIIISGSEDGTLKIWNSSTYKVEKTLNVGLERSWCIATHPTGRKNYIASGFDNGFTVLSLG

yeast Wbp1 variant peptide TFKKSN
fold tighter binding than KKTN [1]: 1.8 fold

TFKKSN
binds more tightly than KKTN to β′‐COP by a factor (β′‐COP): 1.8 fold | ratio of affinities of α‐COP and β′‐COP: factor by which the motif favours α‐COP (α‐COP): 2.2

TFKKTN [yeast Wbp1 peptide TFKKTN]
Kd [2]: 171 µM

KYKSRRSFIDEKKMP (domain or fragment, adenovirus, UniProt P68978 145-159, looked up) [GST fused to the cytoplasmic region of adenoviral E19 protein (KKxx motif)]
binding result [3]: binds | binding result [4]: binds

FEKVHVQ [porcine epidemic diarrhoea virus spike protein peptide FEKVHVQ]
binding result [5]: binds

RHLKSFFEAKKLV (domain or fragment, UniProt Q9BVK6 223-235, looked up) [GST fused to the cytoplasmic region of p25 (KKxx motif)]
binding result [3]: binds | binding result [4]: binds

RRSFIDEKKMP [adenoviral E19 protein peptide RRSFIDEKKMP]
Kd [2]: 49 µM

GARKLD [Scyl1 peptide GARKLD]
Kd [2]: 20.4 µM

EKEKSD [human Wbp1 (OST48) peptide EKEKSD]
Kd [2]: 3.4 µM

FEAKKLV [p25 peptide FEAKKLV]
Kd [2]: 27.7 µM

IKTKLL [Emp47p peptide IKTKLL]
Kd [2]: 22.5 µM

PEKPHSD [Insig-1 peptide PEKPHSD]
binding result [2]: binds | binding result [5]: binds

AEKSHQE [Insig-2 peptide AEKSHQE]
binding result [2]: binds | binding result [5]: binds

RIRQEIIKTKLL (domain or fragment, yeast, UniProt P43555 434-445, looked up) [GST fused to the cytoplasmic region of Emp47p (KxKxx motif)]
binding result [3]: binds | binding result [4]: binds
